The values below come from ChEMBL document CHEMBL1131479, “(R)-3,N-dimethyl-N-[1-methyl-3-(4-methyl-piperidin-1-yl) propyl]benzenesulfonamide: the first selective 5-HT7 receptor antagonist” (J Med Chem, 1998).

Test [1] concerns the target T1, 5-hydroxytryptamine receptor 7 (Homo sapiens, UniProt P34969). Nature of the test: Binding affinity towards cloned human 5-hydroxytryptamine 7 receptor expressed in HEK 293 cells using [3H]5-CT. Format: cell-based, HEK293. The method, boiled down:
(§1)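 Radioligand displacement binding on the receptor source and radioligand named in each line. Each value is the mean of at least two determinations, and every determination lay within 0.2 log unit of that mean.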

The target of test [2] is T2, Alpha-1B adrenergic receptor (Homo sapiens, UniProt P35368).
T2 sequence (P35368 whole entry): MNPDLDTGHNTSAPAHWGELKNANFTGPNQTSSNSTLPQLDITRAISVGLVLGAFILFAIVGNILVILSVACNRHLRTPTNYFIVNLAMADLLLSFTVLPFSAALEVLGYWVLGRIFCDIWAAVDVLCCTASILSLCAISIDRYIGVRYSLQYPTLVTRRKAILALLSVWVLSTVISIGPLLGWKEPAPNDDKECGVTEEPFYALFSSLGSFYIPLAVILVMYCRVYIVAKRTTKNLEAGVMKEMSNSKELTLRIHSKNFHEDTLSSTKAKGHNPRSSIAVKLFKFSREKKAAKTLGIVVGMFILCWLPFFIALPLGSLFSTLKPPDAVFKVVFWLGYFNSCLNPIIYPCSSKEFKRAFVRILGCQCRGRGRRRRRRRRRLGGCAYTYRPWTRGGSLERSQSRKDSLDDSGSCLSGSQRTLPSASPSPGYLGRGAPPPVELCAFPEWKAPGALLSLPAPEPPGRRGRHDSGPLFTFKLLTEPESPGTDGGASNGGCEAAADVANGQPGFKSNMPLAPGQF
The test can be described thus: The compound was tested for its binding affinity towards adrenergic alpha-1B receptors.

In test [3] the target is 5-hydroxytryptamine receptor 1E (Homo sapiens, UniProt P28566). Nature of the test: The compound was tested for its binding affinity towards cloned human 5-hydroxytryptamine 1E receptor in CHO cells using [3H]5-HT. Format: cell-based. A digest of the protocol:
(§2)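 Radioligand displacement on cloned human receptors expressed in the host cell line listed in each line. Values are the mean of at least two determinations, each within 0.2 log unit of the mean.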

Test [4] concerns the target 5-hydroxytryptamine receptor 1D (Homo sapiens, UniProt P28221). Nature of the test: The compound was tested for its binding affinity towards cloned human 5-hydroxytryptamine 1D receptor in CHO cells using [3H]5-HT. Format: cell-based. The method, boiled down:
as §2

In test [5] the target is 5-hydroxytryptamine receptor 2A (Homo sapiens, UniProt P28223). The test can be described thus: The compound was tested for its binding affinity towards cloned human 5-hydroxytryptamine 2A receptor in HEK293 cells using [3H]-ketanserin. The format is cell-based. The method, boiled down:
as §2

Test [6] has as its target T3, 5-hydroxytryptamine receptor 1F (Homo sapiens, UniProt P30939).
T3 sequence (P30939 whole entry): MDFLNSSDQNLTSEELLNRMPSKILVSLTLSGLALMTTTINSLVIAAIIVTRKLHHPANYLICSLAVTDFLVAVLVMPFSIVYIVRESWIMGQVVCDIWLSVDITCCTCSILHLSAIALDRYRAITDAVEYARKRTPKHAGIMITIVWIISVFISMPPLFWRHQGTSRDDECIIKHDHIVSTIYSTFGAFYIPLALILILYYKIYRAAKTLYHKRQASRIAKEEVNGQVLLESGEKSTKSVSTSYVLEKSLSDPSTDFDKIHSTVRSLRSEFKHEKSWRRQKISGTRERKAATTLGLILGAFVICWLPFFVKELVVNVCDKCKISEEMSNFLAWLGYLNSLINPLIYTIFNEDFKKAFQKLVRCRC
Nature of the test: The compound was tested for its binding affinity towards cloned human 5-hydroxytryptamine 1F receptor in CHO cells using [3H]5-HT. Format: cell-based. A digest of the protocol:
as §1

In test [7] the target is T1, 5-hydroxytryptamine receptor 7. Nature of the test: The compound was tested for its binding affinity towards cloned human 5-hydroxytryptamine 7 receptor in HEK 293 cells using [3H]5-CT. Format: cell-based, HEK293. The method, boiled down:
(§3)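 Radioligand displacement binding on cloned human receptors expressed in HEK 293 cells: 5-HT2B labelled with [3H]-5-HT, 5-HT7 labelled with [3H]-5-CT. Each value is the mean of at least two determinations, each within 0.2 log unit of the mean.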

In test [8] the target is T4, 5-hydroxytryptamine receptor 2C (Homo sapiens, UniProt P28335).
T4 sequence (P28335 whole entry): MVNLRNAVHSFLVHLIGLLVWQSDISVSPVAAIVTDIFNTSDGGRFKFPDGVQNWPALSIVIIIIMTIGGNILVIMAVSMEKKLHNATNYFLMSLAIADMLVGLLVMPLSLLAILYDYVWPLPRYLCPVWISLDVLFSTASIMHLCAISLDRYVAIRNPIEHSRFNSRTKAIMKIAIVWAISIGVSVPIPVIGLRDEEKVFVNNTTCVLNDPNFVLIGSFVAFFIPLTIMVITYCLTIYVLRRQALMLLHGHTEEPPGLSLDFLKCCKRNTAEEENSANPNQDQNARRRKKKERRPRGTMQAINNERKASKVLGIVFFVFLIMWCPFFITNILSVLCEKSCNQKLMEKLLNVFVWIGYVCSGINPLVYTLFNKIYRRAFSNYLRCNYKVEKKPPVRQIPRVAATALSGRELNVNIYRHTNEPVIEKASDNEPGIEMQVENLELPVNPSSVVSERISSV
The test can be described thus: The compound was tested for its binding affinity towards cloned human 5-hydroxytryptamine 2C receptor in HEK293 cells using [3H]mesulergine. The format is cell-based. The method, boiled down:
as §1

For test [9], the target named is 5-hydroxytryptamine receptor 1B (Homo sapiens, UniProt P28222). Nature of the test: The compound was tested for its binding affinity towards cloned human 5-hydroxytryptamine 1B receptor in CHO cells using [3H]5-HT. Format: cell-based. A digest of the protocol: as §2
5-hydroxytryptamine receptor 1B, sequence (P28222 whole entry): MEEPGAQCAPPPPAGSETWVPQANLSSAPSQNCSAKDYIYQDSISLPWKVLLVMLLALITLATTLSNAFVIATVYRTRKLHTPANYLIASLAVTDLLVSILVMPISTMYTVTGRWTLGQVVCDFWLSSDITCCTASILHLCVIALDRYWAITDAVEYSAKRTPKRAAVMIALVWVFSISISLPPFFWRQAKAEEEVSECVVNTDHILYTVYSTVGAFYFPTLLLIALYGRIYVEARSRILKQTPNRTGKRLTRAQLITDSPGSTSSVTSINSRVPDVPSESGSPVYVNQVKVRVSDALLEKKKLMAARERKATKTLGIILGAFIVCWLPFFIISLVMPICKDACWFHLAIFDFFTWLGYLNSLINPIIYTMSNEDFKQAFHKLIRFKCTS
For test [10], the target named is T5, 5-hydroxytryptamine receptor 1A (Homo sapiens, UniProt P08908).
T5 sequence (P08908 whole entry): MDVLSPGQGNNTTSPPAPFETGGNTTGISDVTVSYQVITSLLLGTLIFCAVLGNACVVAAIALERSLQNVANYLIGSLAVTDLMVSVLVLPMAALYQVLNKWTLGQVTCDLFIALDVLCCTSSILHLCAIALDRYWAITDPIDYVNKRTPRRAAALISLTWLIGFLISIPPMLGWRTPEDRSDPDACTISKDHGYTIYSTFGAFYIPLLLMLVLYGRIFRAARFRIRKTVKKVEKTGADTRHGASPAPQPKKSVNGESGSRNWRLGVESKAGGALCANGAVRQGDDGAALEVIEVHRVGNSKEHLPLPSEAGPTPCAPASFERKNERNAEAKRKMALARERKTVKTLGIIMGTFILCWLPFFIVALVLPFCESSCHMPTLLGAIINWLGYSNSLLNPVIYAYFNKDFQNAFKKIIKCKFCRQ
Nature of the test: The compound was tested for its binding affinity towards cloned human 5-hydroxytryptamine 1A receptor in HEK 293 cells using [3H]8-OH-DPAT. Format: cell-based, HEK293. A digest of the protocol:
as §1

For a further test, the target named is D(3) dopamine receptor (Homo sapiens, UniProt P35462). Nature of the test: The compound was tested for its binding affinity towards cloned human Dopamine receptor D3 in CHO cells using [125I]iodosulpiride. Format: cell-based.
D(3) dopamine receptor, sequence (P35462 whole entry): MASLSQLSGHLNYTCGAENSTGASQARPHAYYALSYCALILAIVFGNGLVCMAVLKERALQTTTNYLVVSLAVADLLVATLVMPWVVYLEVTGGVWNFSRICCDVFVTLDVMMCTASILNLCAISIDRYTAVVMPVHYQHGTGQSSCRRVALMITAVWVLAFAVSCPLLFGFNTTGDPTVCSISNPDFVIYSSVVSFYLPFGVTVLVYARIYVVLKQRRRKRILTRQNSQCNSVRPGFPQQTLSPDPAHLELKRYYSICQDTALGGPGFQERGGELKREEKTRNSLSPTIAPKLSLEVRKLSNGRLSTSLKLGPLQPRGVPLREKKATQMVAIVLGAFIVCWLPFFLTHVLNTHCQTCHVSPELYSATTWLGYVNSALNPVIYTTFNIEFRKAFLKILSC
The target of test [11] is 5-hydroxytryptamine receptor 2B (Homo sapiens, UniProt P41595). The test can be described thus: The compound was tested for its binding affinity towards cloned human 5-hydroxytryptamine 2B receptors in HEK293 cells using [3H]5-HT. The format is cell-based. A digest of the protocol:
as §3

The target in the next test is D(2) dopamine receptor (Homo sapiens, UniProt P14416). The test can be described thus: The compound was tested for its binding affinity towards cloned human Dopamine receptor D2 in CHO cells using [125I]iodosulpiride. The format is cell-based.
D(2) dopamine receptor, sequence (P14416 whole entry): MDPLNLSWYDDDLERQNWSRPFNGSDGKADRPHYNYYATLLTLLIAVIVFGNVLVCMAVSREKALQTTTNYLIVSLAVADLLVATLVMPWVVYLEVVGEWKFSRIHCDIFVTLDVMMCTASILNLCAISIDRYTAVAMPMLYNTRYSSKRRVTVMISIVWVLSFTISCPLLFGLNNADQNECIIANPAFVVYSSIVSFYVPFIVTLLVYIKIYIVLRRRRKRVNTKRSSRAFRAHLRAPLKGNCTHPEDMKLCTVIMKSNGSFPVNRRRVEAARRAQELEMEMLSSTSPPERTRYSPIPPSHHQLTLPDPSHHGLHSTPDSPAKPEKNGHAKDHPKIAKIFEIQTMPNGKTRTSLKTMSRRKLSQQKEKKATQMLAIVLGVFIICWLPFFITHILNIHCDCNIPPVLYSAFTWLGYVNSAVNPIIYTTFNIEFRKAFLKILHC
Test [12] deals with 5-hydroxytryptamine receptor 6 (Homo sapiens, UniProt P50406). Nature of the test: The compound was tested for its binding affinity towards cloned human 5-hydroxytryptamine 6 receptor in HeLa cells using […]. The format is cell-based. A digest of the protocol: as §2
5-hydroxytryptamine receptor 6, sequence (P50406 whole entry): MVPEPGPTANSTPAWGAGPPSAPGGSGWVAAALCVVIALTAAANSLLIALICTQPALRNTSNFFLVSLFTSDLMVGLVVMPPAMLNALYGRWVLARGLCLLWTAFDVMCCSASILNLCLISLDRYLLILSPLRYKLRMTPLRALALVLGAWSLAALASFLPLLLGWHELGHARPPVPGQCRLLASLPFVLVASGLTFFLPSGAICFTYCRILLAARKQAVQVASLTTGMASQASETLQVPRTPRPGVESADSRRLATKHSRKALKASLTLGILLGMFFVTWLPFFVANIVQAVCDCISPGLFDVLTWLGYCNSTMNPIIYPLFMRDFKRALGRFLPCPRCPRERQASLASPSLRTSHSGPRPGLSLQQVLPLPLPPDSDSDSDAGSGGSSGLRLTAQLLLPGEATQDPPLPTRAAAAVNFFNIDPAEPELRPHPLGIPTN

A value given as a limit tells only on which side of the number the result lay.

T1 sequence (P34969 whole entry): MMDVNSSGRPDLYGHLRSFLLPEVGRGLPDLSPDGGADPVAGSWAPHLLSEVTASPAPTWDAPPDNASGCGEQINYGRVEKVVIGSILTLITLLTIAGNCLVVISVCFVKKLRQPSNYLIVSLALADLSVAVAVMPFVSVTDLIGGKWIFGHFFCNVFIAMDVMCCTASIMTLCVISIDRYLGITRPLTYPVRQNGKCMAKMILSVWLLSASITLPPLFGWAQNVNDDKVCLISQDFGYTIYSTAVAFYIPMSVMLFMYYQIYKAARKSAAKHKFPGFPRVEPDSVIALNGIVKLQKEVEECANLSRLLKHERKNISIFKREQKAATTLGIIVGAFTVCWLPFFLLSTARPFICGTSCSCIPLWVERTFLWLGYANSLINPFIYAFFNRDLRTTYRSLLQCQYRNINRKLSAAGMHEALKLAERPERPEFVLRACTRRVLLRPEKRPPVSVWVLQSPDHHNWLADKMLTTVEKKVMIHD
5-hydroxytryptamine receptor 2A, sequence (P28223 whole entry): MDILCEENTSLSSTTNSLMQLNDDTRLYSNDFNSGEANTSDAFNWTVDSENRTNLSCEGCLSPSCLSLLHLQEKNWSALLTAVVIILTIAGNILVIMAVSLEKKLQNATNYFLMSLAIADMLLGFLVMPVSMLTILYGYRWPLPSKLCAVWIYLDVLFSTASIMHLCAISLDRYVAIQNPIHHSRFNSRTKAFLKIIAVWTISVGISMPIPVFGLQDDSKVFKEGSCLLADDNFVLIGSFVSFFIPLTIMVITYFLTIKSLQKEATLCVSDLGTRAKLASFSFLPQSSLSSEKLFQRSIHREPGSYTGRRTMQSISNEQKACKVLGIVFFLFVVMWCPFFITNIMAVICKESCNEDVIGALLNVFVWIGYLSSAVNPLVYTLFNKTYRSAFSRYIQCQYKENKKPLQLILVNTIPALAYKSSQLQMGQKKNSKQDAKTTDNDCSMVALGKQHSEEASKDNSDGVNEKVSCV
5-hydroxytryptamine receptor 1E, sequence (P28566 whole entry): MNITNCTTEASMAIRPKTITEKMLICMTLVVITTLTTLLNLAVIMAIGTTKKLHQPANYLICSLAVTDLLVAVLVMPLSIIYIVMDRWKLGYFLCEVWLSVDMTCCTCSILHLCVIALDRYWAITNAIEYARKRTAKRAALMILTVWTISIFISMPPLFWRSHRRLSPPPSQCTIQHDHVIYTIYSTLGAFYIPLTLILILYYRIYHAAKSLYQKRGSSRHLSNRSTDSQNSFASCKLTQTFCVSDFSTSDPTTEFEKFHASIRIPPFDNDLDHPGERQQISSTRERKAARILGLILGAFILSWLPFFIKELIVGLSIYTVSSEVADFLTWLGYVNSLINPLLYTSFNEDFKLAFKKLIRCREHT
5-hydroxytryptamine receptor 2B, sequence (P41595 whole entry): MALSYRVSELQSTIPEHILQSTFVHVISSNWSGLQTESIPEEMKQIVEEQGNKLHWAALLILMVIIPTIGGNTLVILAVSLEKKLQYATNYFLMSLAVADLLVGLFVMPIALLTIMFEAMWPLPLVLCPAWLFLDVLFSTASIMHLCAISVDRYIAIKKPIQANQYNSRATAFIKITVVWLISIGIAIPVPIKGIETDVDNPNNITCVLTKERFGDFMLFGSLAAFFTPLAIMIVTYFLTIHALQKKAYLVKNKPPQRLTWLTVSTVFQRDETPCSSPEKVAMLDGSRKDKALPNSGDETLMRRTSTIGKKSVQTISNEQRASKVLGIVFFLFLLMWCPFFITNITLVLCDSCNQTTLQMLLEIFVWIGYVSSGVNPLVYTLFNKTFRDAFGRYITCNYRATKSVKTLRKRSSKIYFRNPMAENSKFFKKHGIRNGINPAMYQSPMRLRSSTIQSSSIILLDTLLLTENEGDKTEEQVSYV
5-hydroxytryptamine receptor 1D, sequence (P28221 whole entry): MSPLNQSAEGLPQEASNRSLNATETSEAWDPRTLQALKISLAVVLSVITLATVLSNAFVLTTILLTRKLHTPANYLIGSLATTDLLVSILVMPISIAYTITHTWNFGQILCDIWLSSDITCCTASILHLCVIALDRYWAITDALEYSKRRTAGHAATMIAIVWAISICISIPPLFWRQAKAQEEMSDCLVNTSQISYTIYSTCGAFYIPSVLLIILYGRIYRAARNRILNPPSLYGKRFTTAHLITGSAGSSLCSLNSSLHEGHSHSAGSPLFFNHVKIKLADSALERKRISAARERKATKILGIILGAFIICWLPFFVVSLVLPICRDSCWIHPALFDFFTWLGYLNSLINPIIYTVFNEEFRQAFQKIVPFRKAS

As a reminder, the Ki is a measure of affinity in units of concentration, obtained from inhibition or displacement. In [1], `CC1CCN(CC[C@@H](C)N(C)S(=O)(=O)c2cc(Br)c(Br)s2)CC1` had a Ki of 15.8 nM.

In the case of `Cc1cccc(S(=O)(=O)N(C)[C@H](C)CCN2CCC(C)CC2)c1` [SB-258719], the Ki in test [2] was above 15800 nM; in test [3] it was above 15800 nM; in [4], 3160 nM; in test [5], above 15800 nM; in test [6] it was above 6310 nM; in test [7], 31.6 nM. Also, the Ki in test [8] is above 15800 nM; in test [9], above 5010 nM; in test [10] it was above 7940 nM; at D(3) dopamine receptor it was 3980 nM; in test [11], above 5010 nM; on D(2) dopamine receptor it was 3980 nM. The same compound had a Ki in [12] above 15800 nM.

As to `CC1CCN(CC[C@@H](C)N(C)S(=O)(=O)c2ccc(Cl)c(Cl)c2)CC1`, the Ki in [1] is 31.6 nM.

Turning to `C[C@H]1CCCN(CC[C@H](C)N(C)S(=O)(=O)c2cccc3ccccc23)C1`, in test [1], the Ki is above 10000 nM.

In test [1], `C[C@@H]1CCCN(CC[C@H](C)N(C)S(=O)(=O)c2cccc3ccccc23)C1` gave a Ki of 1580 nM.

For `CC1CCN(CC[C@@H](C)N(C)S(=O)(=O)c2ccc(Br)c(Br)c2)CC1`, in [1], the Ki was 20 nM.

Turning to `C[C@@H]1CCCN(CC[C@@H](C)N(C)S(=O)(=O)c2cccc3ccccc23)C1`, the inhibition constant Ki in test [1] was 126 nM.

With `C[C@H]1CCCN(CC[C@@H](C)N(C)S(=O)(=O)c2cccc3ccccc23)C1`, the affinity in test [1] corresponds to a Ki of 631 nM.

As for `CC1CCN(CC[C@@H](C)N(C)S(=O)(=O)c2cccc3ccccc23)CC1`, in test [1], the Ki was 31.6 nM.

Take `CC1CCCN(CCC(C)N(C)S(=O)(=O)c2cccc3ccccc23)C1` (configuration not stated): in test [1], affinity was put at a Ki of 63.1 nM.
